# Laboratory results reported in paper PMC8612216 (Proceedings of the National Academy of Sciences of the …, 2021).
# Experiments:
# [1] = molecular target: T1, NFR5 ectodomain (Lotus japonicus, UniProt Q70KR1); experiment: BLI binding of NFR5 ectodomain; conditions: analyte 100 to 1.56 µM
# T1 sequence (Q70KR1 29-242): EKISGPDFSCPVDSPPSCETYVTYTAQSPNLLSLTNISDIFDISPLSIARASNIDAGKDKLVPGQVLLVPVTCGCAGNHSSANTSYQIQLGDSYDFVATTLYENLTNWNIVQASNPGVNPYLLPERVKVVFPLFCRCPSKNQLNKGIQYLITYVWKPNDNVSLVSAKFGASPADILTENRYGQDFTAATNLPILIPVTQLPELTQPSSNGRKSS
# [2] = molecular target: T2, CERK1 (Arabidopsis thaliana, UniProt A8R7E6); experiment: BLI kinetics of CERK1 ectodomain binding to chitin fragment
# T2 sequence (A8R7E6 24-232 limits assumed): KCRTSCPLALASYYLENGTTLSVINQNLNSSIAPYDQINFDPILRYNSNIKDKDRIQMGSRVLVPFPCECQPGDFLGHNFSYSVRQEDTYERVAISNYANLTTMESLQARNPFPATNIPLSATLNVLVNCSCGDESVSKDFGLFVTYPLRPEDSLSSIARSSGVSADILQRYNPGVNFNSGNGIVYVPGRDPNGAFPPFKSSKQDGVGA
# [3] = molecular target: T3, engineered LYS11 (ENG-LYS11) (Lotus japonicus, UniProt D3KTZ8); experiment: BLI binding of engineered LYS11 ectodomain; conditions: ENG-LYS11, analyte 100 to 1.56 µM
# T3 sequence (D3KTZ8 28-247): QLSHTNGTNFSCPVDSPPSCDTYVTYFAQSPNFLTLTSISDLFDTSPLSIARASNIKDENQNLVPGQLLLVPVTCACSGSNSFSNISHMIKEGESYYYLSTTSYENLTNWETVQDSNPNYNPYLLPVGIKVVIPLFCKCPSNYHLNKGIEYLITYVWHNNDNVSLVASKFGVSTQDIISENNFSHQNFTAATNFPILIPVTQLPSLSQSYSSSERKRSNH
# [4] = molecular target: T4, NFP (Medicago truncatula, UniProt Q0GXS4); experiment: MST steady-state binding to fluorescently labeled NFP; conditions: ligand 0.6 to 20,000 nM, NFP 12.5 to 50 nM
# T4 sequence (Q0GXS4 28-246): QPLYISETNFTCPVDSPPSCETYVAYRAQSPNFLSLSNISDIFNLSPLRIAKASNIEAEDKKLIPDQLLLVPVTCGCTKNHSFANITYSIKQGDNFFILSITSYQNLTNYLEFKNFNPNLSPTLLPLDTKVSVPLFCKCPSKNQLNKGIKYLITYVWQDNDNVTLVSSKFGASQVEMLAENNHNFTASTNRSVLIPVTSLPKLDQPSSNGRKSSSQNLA
# How it was run: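 Microscale thermophoresis using NHS blue dye-labelled NFP ectodomain (insect cell-expressed) held at a constant 12.5–50 nM. Ligands were S. meliloti succinoglycan (EPS-I) and maltodextrin, each titrated from 0.6 to 20,000 nM. Steady-state binding signal was recorded.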
Kd [1],binding kinetics [2],Kd [3],binding to NFP [4],Molecule
does not bind,fast association and dissociation rates,completely lost the ability to bind,–,"N[C@H]1[C@H](O[C@H]2[C@H](O)[C@@H](N)[C@H](O[C@H]3[C@H](O)[C@@H](N)[C@H](O[C@H]4[C@H](O)[C@@H](N)[C@H](O[C@H]5[C@H](O)[C@@H](N)C(O)O[C@@H]5CO)O[C@@H]4CO)O[C@@H]3CO)O[C@@H]2CO)O[C@H](CO)[C@@H](O)[C@@H]1O (some centres unmarked) [CO5, chitopentaose]"
–,–,–,unable to bind,S. meliloti succinoglycan [EPS-I]
–,–,–,unable to bind,maltodextrin
